Screens deposited in PubChem BioAssay by several laboratories.
Cl transport mod: KCC2 cotransporter modulators, thallium flux, primary screen, cell-based, HEK293 KCC2, FluoZin-2 fluorescence, MLSMR; actives 2.2% (n = 190,000); KCC2 cells, thallium flux FluoZin-2 fluorescence; Solute carrier family 12 member 5 (Homo sapiens), Q9H2X9; B-score of Tl+ flux slope (higher = more flux/activation; lower = inhibition) at 10 µM;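 active means thallium flux slope and its plate-corrected score both differing from the plate sample mean at a set confidence after two filtering rounds, in either direction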;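 further: slope of fluorescence scaled to starting intensity during 10 to 20 s after thallium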
Target sequence (Q9H2X9 whole entry, looked up): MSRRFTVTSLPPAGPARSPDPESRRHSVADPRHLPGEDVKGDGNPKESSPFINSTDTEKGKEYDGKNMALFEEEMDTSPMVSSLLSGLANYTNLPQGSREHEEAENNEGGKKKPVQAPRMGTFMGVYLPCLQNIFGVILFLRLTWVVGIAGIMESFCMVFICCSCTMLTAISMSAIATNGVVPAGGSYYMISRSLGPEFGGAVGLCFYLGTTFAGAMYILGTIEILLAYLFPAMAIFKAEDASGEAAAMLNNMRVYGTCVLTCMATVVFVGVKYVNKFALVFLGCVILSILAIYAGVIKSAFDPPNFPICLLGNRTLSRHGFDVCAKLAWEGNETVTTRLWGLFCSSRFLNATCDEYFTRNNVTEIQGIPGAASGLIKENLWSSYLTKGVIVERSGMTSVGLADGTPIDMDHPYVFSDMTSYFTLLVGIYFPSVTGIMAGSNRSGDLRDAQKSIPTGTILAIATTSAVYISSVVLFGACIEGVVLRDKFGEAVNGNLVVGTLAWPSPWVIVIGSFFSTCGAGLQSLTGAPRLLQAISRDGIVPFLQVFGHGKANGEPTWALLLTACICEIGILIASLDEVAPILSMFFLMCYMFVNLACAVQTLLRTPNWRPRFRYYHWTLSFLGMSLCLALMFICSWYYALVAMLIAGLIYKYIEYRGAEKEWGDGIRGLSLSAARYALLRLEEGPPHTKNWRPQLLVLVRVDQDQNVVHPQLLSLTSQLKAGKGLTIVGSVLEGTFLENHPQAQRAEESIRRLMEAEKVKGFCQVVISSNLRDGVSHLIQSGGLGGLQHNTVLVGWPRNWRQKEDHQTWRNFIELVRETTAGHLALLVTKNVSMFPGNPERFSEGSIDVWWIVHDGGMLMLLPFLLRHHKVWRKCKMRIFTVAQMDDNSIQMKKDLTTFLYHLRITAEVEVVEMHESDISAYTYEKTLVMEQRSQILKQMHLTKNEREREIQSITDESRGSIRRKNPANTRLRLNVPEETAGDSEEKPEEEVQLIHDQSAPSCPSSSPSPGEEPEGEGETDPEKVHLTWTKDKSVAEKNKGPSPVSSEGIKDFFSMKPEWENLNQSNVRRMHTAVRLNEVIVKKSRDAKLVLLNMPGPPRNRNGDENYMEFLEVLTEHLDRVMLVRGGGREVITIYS
RAM network inh: inhibitors of the yeast RAM network, primary screen, dse1pr::URA3 reporter, 5-FOA selection | inhibition, % at 50 µM | AID 868, 2007 | S. cerevisiae dse1pr::URA3 reporter, 5-FOA growth OD615, 2 d; analog-sensitive cbk1-as2 kinase mutant strain | actives 1.8% (n = 190,000);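 active means inhibition above a set limit, 3 SD over mean compound inhibition, cut at about 8.4% in these data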;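 further: 0% = DMSO-only wells with no growth and 100% = 10 µM 1-NA-PP1 full growth; inhibition rescues growth on 5-FOA so higher OD means more RAM inhibition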
WT yeast gro inh: growth inhibition of WT strain, primary screen, mitochondrial fusion inhibitor project, WT and mutant strains, chemical genetic; actives 2.1% (n = 190,000); inhibition, % at 10 µM; mitochondrial fusion phenotypic screen; in the data active means inhibition above about 58%; tested in S. cerevisiae
Yeast lifespan up: compounds extending yeast replicative lifespan, primary screen, S. cerevisiae, OD615. S. cerevisiae growth with nicotinamide; deaD strain in restrictive glucose medium. inhibition of the nicotinamide effect, % at 10 µM. actives 0.68% (n = 130,000). AID 775, 2007;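 active means inhibition above a set limit, placed 3 SD over the median of all compounds, cut at about 26% in these data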;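 further: 0% = nicotinamide-treated wells and 100% = cells grown without nicotinamide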
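Measured by: optical density (absorbance) at 615 nm; System: modified budding yeast, DeaD strain; Medium: restrictive CSMM-D dextrose medium; Timing: 4 h preincubation then 48 h treatment at 30 °C.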
Yeast growth inh: growth inhibitors of yeast BB579 in restrictive medium, primary screen, yeast lifespan-shortening project, S. cerevisiae. AID 804, 2007. inhibition, % at 10 µM. actives 0.51% (n = 140,000). OD615, 48 h;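 active means inhibition above a set limit, 3 SD over the mean compound inhibition, cut at about 44% in these data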
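Assay system: S. cerevisiae DeaD strain BB579 yeast. Medium: CSMM-D restrictive synthetic medium containing dextrose (glucose). Times: 4 h cell preincubation, 48 h compound exposure, 30 °C humidified. Signal: OD615 turbidity measurement. Benchmarks: positive control amphotericin B 10 µg/mL.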
RAM 5-FOA: 5-FOA growth of efflux-deficient control yeast, dose response, counter-screen for RAM network inhibitor project, S. cerevisiae, OD615 | 1,200 tested, under 10 active | AID 1305, 2008 | max inhibition, % | shares compounds with RAM network inh | S. cerevisiae efflux-deficient reporter strain, 5-FOA growth OD615, 2 days; call rule not given here;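 further: plate controls were vehicle for no effect and reference inhibitor for full effect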
The depositor's hits bear a star; i = inactive; . = not tested or not shown. The list is not random: actives were taken first. Their share in the collection is about 5.5%.

SMILES	Cl transport mod	RAM network inh	WT yeast gro inh	Yeast lifespan up	Yeast growth inh	RAM 5-FOA
O=C(c1ccc(Cl)nc1)N1CCN(S(=O)(=O)c2ccccc2)CC1	0.96	.	.	.	.	.
Cc1ccccc1OCCNC(=O)c1ccccc1Sc1ccccc1C#N	-3.2	14*	12	-13	0	2
Cc1ccsc1/C=N/n1c(-c2cc(-c3ccccc3)n[nH]2)n[nH]c1=S	-0.12	.	.	.	.	.
CCCOc1ccc(CC(=O)NNC(=S)Nc2ccccc2)cc1Br	0.63	15*	44	.	-27	2
CC(=O)NC(=S)Nc1ccc(S(=O)(=O)Nc2ncccn2)cc1	1.2	.	.	.	.	.
Nc1c(C(=O)Nc2ccccc2F)sc2nc(-c3cccnc3)ccc12	-1.3	.	.	.	.	.
COc1cccc(N2CCN(C(=O)CCNS(=O)(=O)c3ccc4c(c3)c(=O)n(C)c(=O)n4C)CC2)c1	1.6	0	-9	.	.	.
COc1cccc(CC2(CO)CCCN(Cc3ccc(C)s3)C2)c1 (configuration not stated)	-0.26	0	8	.	.	.
CCOc1ccc(S(=O)(=O)N(C)c2ccc(OCC(=O)OCc3c(C)noc3C)cc2)cc1	-0.44	12*	-9	-6	-65	2
Cc1ccc(C(C(=O)NC(C)(C)C)N(Cc2ccco2)C(=O)CCC(=O)Nc2nccs2)cc1 (configuration not stated)	0.075	.	.	.	.	.
Cc1cc(C)c(NC(=O)Cn2cc3c(n2)CCCC3)c(C)c1	0.39	1	7	5	-6	.
O=C(COC(=O)c1ccccc1-c1nc2ccccc2s1)Nc1ccccc1C(F)(F)F	-2.8	15*	35	9	-9	2
O=C(COC(=O)c1ccc(-c2ccccc2)cc1)Nc1ccccc1-c1ccccc1	0.044	12*	21	5	-30	3
Cc1ccc(N(CCCCN2C(=O)c3ccccc3C2=O)C(=O)c2cccs2)cc1	-0.044	12*	-5	1	-55	3
CCCCOC(=O)c1ccc(NC(=O)c2c(Cl)ccc(Cl)c2OC)cc1	-1.3	18*	44	0	-36	3
CC1CCCN(C(=O)C(C)Sc2nc(-c3ccccc3)cc(C(F)(F)F)n2)C1 (configuration not stated)	.	14*	50	20	-87	2
Cc1ccc(/C=N/n2c(-c3ccco3)n[nH]c2=S)s1	2.1	5	12	3	-27	.
CCCNc1nc(C)cc(-c2cc(-c3ccc(Cl)cc3)on2)n1	-0.39	.	.	.	.	.
Brc1cnc(N2CCCC2)nc1N1CCOCC1	-0.25	3	55	-18	-32	.
Fc1ccc(C2CC(c3cccs3)=NN2c2ccccc2)cc1 (configuration not stated)	0.47	12*	57	.	.	2
COCCOC(=O)c1c(C)oc2ccc(OC(=O)COc3c(F)c(F)c(F)c(F)c3F)cc12	-0.75	16*	2	-6	10	2
O=C(/C=C/c1ccc(N2CCCCC2)c([N+](=O)[O-])c1)c1ccc(S(=O)(=O)N2CCCC2)cc1	0.098	12*	21	3	-44	6
Cc1ccc2c(c1)C1(C)C(C(C)(C)N2C=O)C1(Cl)Cl (configuration not stated)	-1.6	.	.	.	.	.
CN(C)S(=O)(=O)c1cccc(NC(=S)N/N=C/c2ccc(O)c(O)c2O)c1	-1.7	.	.	.	.	.
c1ccc(Nc2nc(-c3ccccn3)cs2)cc1	-0.055	1	46	-9	29	.
SMILES	Cl transport mod	RAM network inh	WT yeast gro inh	Yeast lifespan up	Yeast growth inh	RAM 5-FOA
CC1CCN(CCCn2c(=S)[nH]c3c(sc4ccc([N+](=O)[O-])cc43)c2=O)CC1	0.33	3	-6	.	.	.
CCC(=O)N1CCc2cc(S(=O)(=O)NC(Cc3ccccc3)C(=O)NC3CCCCC3)ccc21 (configuration not stated)	-0.42	14*	-5	8	-31	2
CCOc1cc(S(=O)(=O)Nc2ccc(CC)cc2)ccc1Cl	0.26	14*	25	11	-69	1
CCO[C@H]1OC(C(=O)NCc2ccccc2)=C[C@@H](c2ccc(C(F)(F)F)cc2)[C@@H]1CCCO	-0.035	3	27	.	.	.
O=C(Nc1ccccc1)NC1CCCCNC1=O (configuration not stated)	-0.16	.	.	.	.	.
Cc1ccc(NC(=O)c2oc3ccc(S(=O)(=O)N4CCC5(CC4)OCCO5)cc3c2C)cc1C	0.042	12*	13	14	-45	1
COc1ccc(/C=c2\s/c(=C\C(=O)C(C)(C)C)[nH]c2=O)cc1O	1.1	.	.	.	.	.
COC(=O)c1c(NC(=O)c2ccccc2)sc(Cc2ccccc2)c1C	.	12*	68*	-6	-37	6
O=C(CSc1nc(SCC(=O)NCc2ccccc2)n(-c2ccccc2)n1)NCc1ccccc1	.	36*	-5	-16	-21	2
Cc1ccc(SCC(=O)Nc2ccc(F)cc2[N+](=O)[O-])cc1C	-0.54	15*	14	1	-46	1
COc1cccc(-c2nnc(NC(=O)c3ccccc3Br)o2)c1	2.8	.	4	.	.	.
CC1CCCCN1S(=O)(=O)c1ccc(S(=O)(=O)N(Cc2ccccc2)Cc2ccco2)cc1 (configuration not stated)	-0.35	14*	0	.	-31	3
O=C(Nc1ccn(Cc2cccc3ccccc23)n1)c1cccnc1	-0.9	12*	-9	.	.	2
CC(=O)NS(=O)(=O)c1ccc(NC(=O)/C=C/c2ccccc2)cc1	-0.00069	2	-1	.	.	.
COC(=O)c1c(NC(=O)c2ccc(C)cc2)sc(Cc2ccccc2)c1C	.	14*	0	1	-23	4
CCOC(=O)C(=O)Nc1ccccc1C(=O)NCc1ccccc1	0.11	0	-4	.	.	.
O=C(/C(=N/N=C/c1ccc(O)c(O)c1O)c1ccccc1)c1ccccc1	0.062	17*	3	-11	95*	1
Clc1cccc(CN2CCCCCCC2)c1Cl	0.26	2	-10	3	-28	.
CC(=O)N1N=C(c2ccc(C)c([N+](=O)[O-])c2)OC1(C)C	-0.24	.	.	.	.	.
Cc1sc2nc(C3CC3)nc(SCC(=O)N3CCc4ccccc4C3)c2c1C	-0.57	2	53	-4	-21	.
COc1ccc(CNC(NC(=O)c2ccccc2)(C(F)(F)F)C(F)(F)F)cc1	-1.7	0	3	0	-15	.
CCOc1ccccc1/C=C(/NC(=O)c1ccccc1)C(=O)N(CC)CC	0.45	1	14	0	-22	.
CC(C)=C1C2CCC1C1C(=O)N(c3nccs3)C(=O)C21 (configuration not stated)	1.3	2	4	15	-31	.
CCOC(=O)c1c(-c2cccc([N+](=O)[O-])c2)csc1NC(=O)CCCOc1ccccc1OC	-0.49	15*	2	.	-42	2
